High-throughput results (PubChem BioAssay)
Only some compounds are listed: those with a hit (about 1.9% of all), similar ones and a draw of the others.
aSyn UTR inh – MLPCN primary screen, SNCA 5' untranslated region; alpha-synuclein 5'UTR reporter, inhibitor activity; inhibition, % (tested at 7.5 µM); 300,000 compounds, 0.82% hits; AID 1813; in the data active = inhibition above about 60%;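 also: H4 neuroglioblastoma cells stably carrying SNCA 5'UTR luciferase fusion; 0% = DMSO wells and 100% = positive control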
697 NFkB inh – inhibitors of the PMA/ionomycin-induced NF-kB reporter in 697 B cells; inhibition, % at 4 µM; 330,000 compounds, 0.33% hits; 697 B-cell NF-kB luciferase reporter, 16 h; AID 435022; in the data active = inhibition above about 35%
Hep lipid drop – hepatic lipid droplet formation modulation; inhibition, % at 6.5 µM; AML12 mouse hepatocytes, oleate lipid droplets, BODIPY imaging; 240,000 compounds, 0.4% hits;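 active = lipid droplet intensity inhibited by at least 50%, with more than 500 cells counted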
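Test system: AML12 hepatocytes (mouse); reagent: oleate loading, 100 µM; dosing: one dose, 6.5 µM compound; incubation: overnight exposure; signal: fluorescence imaging, 20x objective, two fields per well; read-out basis: % inhibition of corrected integrated BODIPY droplet signal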
TAG inh – reduces triacylglycerol accumulation in H9c2 cells | AID 651582 | Nile Red lipid (TAG) fluorescence; cells loaded with 200 µM oleic acid | 230,000 compounds, 0.66% hits | inhibition, % at 12.5 µM;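 active = pattern-corrected inhibition of lipid staining of at least 50% with the nuclear-stain viability signal not falling by more than 50%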;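 also: 0% = DMSO wells and 100% = triacsin C control wells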
APP transl inh – APP translation inhibition; inhibition, % at 2 µM; 190,000 compounds, 0.82% hits; SH-SY5Y APP 5'UTR-luciferase reporter, luminescence;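 active = inhibition above a set limit, derived from the sample mean plus 3 SD, cut at about 45% in these data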
Jurkat NFkB inh – inhibitors of the PMA/ionomycin-induced NF-kB reporter in Jurkat cells; PMA/ionomycin-induced NF-kB luciferase reporter, luminescence; inhibition, % at 4 µM; 330,000 compounds, 0.53% hits; AID 435003; in the data active = inhibition above about 50%
Active calls of the source: *; ? = inconclusive; nt = no result shown.

SMILES | aSyn UTR inh | 697 NFkB inh | Hep lipid drop | TAG inh | APP transl inh | Jurkat NFkB inh
CCc1nnc(NC(=O)CCN2C(=O)C3CCCCC3C2=O)s1 (stereo unspecified) | 11 | -5 | 8 | 2 | nt | 1
CC(C)(C)C(=O)N1CCN(c2c(Cl)cccc2[N+](=O)[O-])CC1 | 12 | -13 | -6 | -15 | -18 | 1
COc1ccc(Nc2nc(-c3c(C)nc4ncccn34)cs2)cc1 | nt | nt | ? | nt | 94* | nt
O=C(Nc1ccccc1C(=O)Nc1ccncc1)c1ccccc1 | 31 | -4 | -4 | nt | nt | 8
COc1ccc(C2=NN(C(=O)COc3ncnc4ccccc34)C(c3ccco3)C2)cc1 (stereo unspecified) | 64* | 0 | -6 | 27 | 21 | 5
CC(=O)Nc1ccc(NC2=C(Cl)C(=O)c3ccccc3C2=O)cc1 | -40 | -18 | -13 | nt | 89* | -18
O=C(O)Cn1ncc2ccccc2c1=O | 11 | -2 | -5 | -1 | 16 | -11
CCC(C)(C)NC(=O)CN(C(=O)CNS(=O)(=O)c1ccc(F)cc1)c1ccc2c(c1)OCCO2 | -10 | 13 | -11 | nt | nt | -1
C(=N\Nc1nc(N2CCCCC2)nc(N2CCCCC2)n1)/c1c[nH]c2ccccc12 | -16 | -5 | -4 | nt | -21 | -12
CC(=O)OCCCNc1cc(Sc2ccc(Cl)cc2)c2nonc2c1[N+](=O)[O-] | 8 | nt | -2 | 111 | 51* | nt
CCOC(=O)N1CCN(C(=O)COC(=O)c2ccc(Cl)nc2)CC1 | nt | -14 | nt | -37 | nt | -10
COCc1c(C(C)C)nc(C(C)C)c(/C=C/[C@@H](O)C[C@@H](O)CC(=O)O)c1-c1ccc(F)cc1 | 115* | nt | nt | nt | nt | nt
COc1ccc(O)c(/C=N/NC(=O)c2ccc(OCc3cccc(Br)c3)cc2)c1 | 82* | -18 | nt | 4 | 66* | 26
COC(C#CCCN(C)C)(c1ccccc1)c1ccccc1 | -13 | -2 | -12 | nt | 16 | -10
CCOC(=O)C1=C(c2ccccc2)N=C2SCC(=O)N2C1c1cccc(OC)c1 (stereo unspecified) | -6 | 0 | 0 | -10 | 61* | 9
CSC(=S)NN=C(C)c1cccc(C)n1 | nt | nt | nt | 55* | nt | nt
CC1CCCC(NC(=O)CN2CCN(S(=O)(=O)c3cccs3)CC2)C1C (stereo unspecified) | nt | -4 | nt | -3 | nt | -4
CC(C)CN(C(=O)c1cc2ccccc2o1)c1c(N)n(CC(C)C)c(=O)[nH]c1=O | 29 | 6 | -4 | nt | 11 | 21
Nc1cc(=O)[nH]c(SCc2nc3ccccc3n2Cc2ccccc2)n1 | -43 | -2 | nt | nt | 46* | 2
N#CCSc1nnc(-c2sc3ccccc3c2Cl)o1 | -3 | -25 | 17 | nt | -81 | -12
COC(=O)Nc1nc(-c2ccccc2)c(C(=O)c2ccccc2)s1 | 100* | -16 | ? | 65* | 95* | 41
CCN(C(=O)COC(=O)c1cc(-c2cccc3ccccc23)nc2ccccc12)C1CCS(=O)(=O)C1 (stereo unspecified) | 9 | -5 | -1 | 5 | -1 | 7
COc1ccccc1CCN1CCCC(CN(C)C(=O)c2ccoc2)C1 (stereo unspecified) | 6 | -9 | -13 | nt | nt | 11
CCCCN(CC)S(=O)(=O)c1ccc(C(=O)Nc2nnc(-c3ccccc3Cl)o2)cc1 | 76* | -44 | 15 | -8 | -3 | -3
O=[N+]([O-])c1ccc(Sc2ccccn2)nc1 | -47 | 9 | -11 | -4 | nt | 2
SMILES | aSyn UTR inh | 697 NFkB inh | Hep lipid drop | TAG inh | APP transl inh | Jurkat NFkB inh
COc1ccc(-c2nc(N/N=C(\C)c3ccc(O)cc3)c3ccccc3n2)cc1 | -92 | -20 | 6 | 55* | nt | -18
COc1ccc(/C=C/C(=O)c2cc(Br)ccc2OC(=O)c2ccco2)cc1OC | -21 | 11 | 1 | nt | 87* | -2
Cc1ccccc1OCC(O)Cn1c(=N)n(Cc2ccccc2)c2ccccc21 (stereo unspecified) | 113* | -36 | 15 | 129 | nt | 24
Cc1ccc(C(=O)N2C(=O)C(c3ccccc3)Oc3ccccc32)cc1 (stereo unspecified) | 93* | -8 | -1 | -4 | nt | -33
O=c1c2ccccc2cnn1CCOc1ccccc1 | 72* | -163 | -4 | nt | -98 | -28
Cc1nn(C(C)C(=O)NCCc2ccccc2)c(=O)c2cc3occc3n12 (stereo unspecified) | 9 | 14 | -9 | nt | nt | 13
